Among the data in ChEMBL document CHEMBL1828620, “Synthesis of novel 6-phenyl-2,4-disubstituted pyrimidine-5-carbonitriles as potential antimicrobial agents” (2011) are zone of inhibition values, retold here.

This assay concerns Candida albicans. Briefly: Antifungal activity against Candida albicans IFO 0583 at 100 ug/disc after 48 hrs by agar disc diffusion method. The assay is classed as functional. The note with it: IFO 0583, 48 h, read-out: DIZ. An outline of the steps: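 Agar disc diffusion: sterile 8 mm filter-paper discs moistened with compound solution in DMSO, placed on agar plates each pre-inoculated with one organism; plates held at 37 °C; growth inhibition zone diameter measured after 24 h (bacteria) or 48 h (C. albicans).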

Regarding `Clc1ccccc1C(c1ccccc1)(c1ccccc1)n1ccnc1` [CLOTRIMAZOLE], the zone of inhibition at 100 µg/disc was 21 mm.
